Experimental data collected from several papers.
ABCB1: ATP-dependent translocase ABCB1 (ABCB1, Homo sapiens, UniProt P08183)
SLC47A2: Multidrug and toxin extrusion protein 2 (SLC47A2, Homo sapiens, UniProt Q86VL8)

| SMILES | target | test | system | conditions | measurement | value |
| --- | --- | --- | --- | --- | --- | --- |
| C[C@]12CCCN1CC1=NNC(=O)c3cc(F)cc4[nH]c2c1c34 | ABCB1 |  | MDCK-MDR1 | 10 µM | Papp A→B | 255 nm/s |
| O=C(O)CSc1nnc(Br)n1-c1ccc(C2CC2)c2ccccc12 | SLC47A2 | transporter uptake, inhibitor | HEK293 | 100 µM, 2 min | inhibition | -9% |
| C=C[C@H]1C[N@@]2CC[C@H]1C[C@@H]2[C@@H](O)c1ccnc2ccc(OC)cc12 | ABCB1 |  | MDCK-MDR1 | 5 µM | Papp A→B | 131 nm/s |
| CC1(C)CCC2(CC1)N[C@@H](C(=O)N[C@@H]1CC[C@@H](C(N)=O)OC1)[C@H](c1ccnc(Cl)c1F)[C@]21C(=O)Nc2cc(Cl)ccc21 | ABCB1 |  | Caco-2 | 1 µM, 2 h | efflux ratio | 16.1 |
| C[C@H]1O[C@@H](O[C@H]2[C@@H](O)C[C@H](O[C@H]3[C@@H](O)C[C@H](O[C@H]4CC[C@@]5(C)[C@H](CC[C@@H]6[C@@H]5C[C@@H](O)[C@]5(C)[C@@H](C7=CC(=O)OC7)CC[C@]65O)C4)O[C@@H]3C)O[C@@H]2C)C[C@H](O)[C@@H]1O | ABCB1 |  | human, plasma | oral, 0.5 mg | Cmax | 1.99 ng/mL |
| CN(C(=O)n1cnc(-c2ccc[n+]([O-])c2)c1)C1CCCCC1 | SLC47A2 | transporter uptake, inhibitor | MDCK-II | 0.3 µg/mL | inhibition | 12% |
| Nc1nc(NC2CC2)c2ncn([C@H]3C=C[C@@H](CO)C3)c2n1 | SLC47A2 | transporter uptake, inhibitor |  |  | IC50 | > 500 µM |
| Cc1ccc(C(=O)N2CCOC[C@H]2Cc2cccc(-n3nccn3)c2)c(-n2nccn2)c1 | Cytochrome P450 2A6 (CYP2A6, Homo sapiens, UniProt P11509) | enzyme activity, inhibitor | human, liver microsomes | 100 µM | inhibition | 19% |
| COCCc1ccc(OCC(O)CNC(C)C)cc1 (stereo not shown) | ABCB1 |  | MDCK-MDR1 | 5 µM | Papp A→B | 321 nm/s |
| Cc1cc(Nc2ncnc3ccc(NC4=NC(C)(C)CO4)cc23)ccc1Oc1ccn2ncnc2c1 | ABCB1 |  | MDCK-MDR1, Caco-2 | 1 µM, 1 h, pH 7.4 | efflux ratio | 9.48 |
